Screens (PubChem BioAssay)
A selection: hits, their analogues and other compounds. The true share with any hit is near 3.5%.
MrgX1 antagonist: human MrgX1 receptor antagonism, primary screen; MRGX1-HEK293 calcium flux, Fluo-4, BAM8-22 antagonism; hits give low values; 310,000 tested, 1.3% active; B-score at 10 µM; Q96LB2;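 active means calcium-response B-score plate-corrected more than 3 library SD below zero, starting fluorescence within 5 deviations, no agonist response on first addition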;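 further: peak minus trough fluorescence over baseline after final BAM8-22 challenge near maximal dose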
Target sequence (Q96LB2 whole entry, looked up): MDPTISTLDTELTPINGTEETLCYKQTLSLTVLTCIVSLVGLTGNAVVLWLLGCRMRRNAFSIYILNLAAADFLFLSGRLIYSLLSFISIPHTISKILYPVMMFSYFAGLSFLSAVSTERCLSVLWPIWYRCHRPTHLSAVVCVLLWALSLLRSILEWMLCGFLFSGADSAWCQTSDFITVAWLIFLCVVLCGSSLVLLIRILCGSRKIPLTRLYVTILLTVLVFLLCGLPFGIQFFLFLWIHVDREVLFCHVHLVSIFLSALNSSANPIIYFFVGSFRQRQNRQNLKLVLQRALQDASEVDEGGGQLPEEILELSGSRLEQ
RGS4 pot: RGS4 potentiation or activation; HEK293 M3R/inducible RGS4, carbachol calcium flux Fluo4; hits give low values; 310,000 tested, 0.92% active; B-score at 10 µM; AID 463111;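 active means B-score of the integrated calcium signal more than 4 SD below the library mean, with starting fluorescence not abnormally high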;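 further: negative B-score means reduced calcium response which marks RGS4 activation or potentiation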
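Reagent: ECmax carbachol challenge; Test system: M3R-expressing HEK293 line, RGS4 induced by doxycycline; Schedule: overnight RGS4 induction, 30 min dye load 37 °C, 20 min compound RT; Detection: calcium dye Fluo4 fluorescence; Read-out: Agonist-evoked peak-minus-minimum fluorescence over baseline, integrated ratio, B score.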
MrgX1 PAM: human MrgX1 positive allosteric modulation, primary screen. 310,000 tested, 0.63% active. MrgX1-HEK293, Fluo-4 calcium flux, FDSS; hits give high values. B-score at 10 µM. Q96LB2;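 active means plate-corrected calcium response at least 3 library SD above typical, normal starting fluorescence, not activating the receptor alone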;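 further: compound read alongside a low EC10 to EC30 dose of BAM8-22 agonist; peak minus trough fluorescence over baseline measured at the second addition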
RGS4 block: inhibitors of human RGS4; P49798; HEK293 M3R/RGS4 inducible, Fluo-4 calcium flux; hits give high values; triggered by carbachol at its EC20; B-score at 10 µM; 310,000 tested, 0.45% active; AID 463165;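 active means B-score, a plate-corrected calcium signal, over three deviations above library mean, with baseline fluorescence within five deviations of library mean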;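 further: RGS4 expression induced by doxycycline in cells with stable M3 receptor; B-score is computed from the integrated fluorescence ratio over baseline after carbachol; higher B-score means a larger calcium signal and so more RGS4 inhibition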
Target sequence (P49798 whole entry, looked up): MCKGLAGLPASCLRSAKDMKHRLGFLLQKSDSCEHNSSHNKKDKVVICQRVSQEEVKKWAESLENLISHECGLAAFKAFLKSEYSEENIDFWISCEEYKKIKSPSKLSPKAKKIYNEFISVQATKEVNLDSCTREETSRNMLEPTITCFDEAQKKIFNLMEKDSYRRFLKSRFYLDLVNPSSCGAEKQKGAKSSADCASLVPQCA
MrgX1 agonist: human MrgX1 receptor agonism, primary screen | MrgX1-HEK293 cells, Fluo-4 calcium fluorescence, agonist mode; hits give high values | B-score at 10 µM | 310,000 tested, 0.44% active;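 active means calcium response B-score plate-corrected fluorescence ratio at least 3 library SD, with starting fluorescence B-score inside 5 SD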
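System – MrgX1-expressing HEK293 cells · Incubation – cells plated overnight, dye loaded 0.5 h 37 °C, 0.5 h room temperature · Technique – kinetic Fluo-4 NW fluorescence of intracellular calcium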
RGS4 inh valid: RGS4 inhibitor validation | shares compounds with RGS4 block | HEK293 M3R/RGS4, carbachol calcium Fluo-4 fluorescence; carbachol added at its EC20; 0 = buffer wells, 100 = carbachol control | calcium response, % at 10 µM | 1,700 tested, 65% active;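 active means duplicate-averaged calcium response above the buffer-only control mean plus 5 SD of those controls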;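 further: integrated fluorescence ratio F max minus min over baseline F0; higher response in RGS4-induced cells means RGS4 inhibition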
M3R Ca ctr: checks RGS4 inhibitor effects in non-induced HEK293 M3R cells; shares compounds with RGS4 block; carbachol calcium Fluo-4; submaximal (EC20) carbachol stimulus; buffer wells 0%, carbachol control wells 100%; activity (percent), % at 10 µM; 1,900 tested, 20% active; AID 493000; call rule not given here;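 further: RGS4 induction absent so cells express M3R without RGS4; higher means more calcium signal and flags a non-specific hit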
RGS4 inh ctr2: second counter-screen for RGS4 inhibitors: non-induced cells without carbachol | shares compounds with RGS4 block | HEK293 M3R/RGS4 non-induced, Fluo-4 calcium, no carbachol; normalised: buffer wells 0%, carbachol wells 100% | calcium response (agonist-mode artifact), % at 10 µM | 1,900 tested, 22% active | AID 493001;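 active means duplicate-averaged calcium rise in uninduced cells above buffer wells' mean plus 5 SD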
Numbers stand for hits; 0 = inactive; - = no result given.

SMILES	MrgX1 antagonist	RGS4 pot	MrgX1 PAM	RGS4 block	MrgX1 agonist	RGS4 inh valid	M3R Ca ctr	RGS4 inh ctr2
O=C(N/C(=C\c1ccc(Cl)cc1)C(=O)N1CCOCC1)c1ccc([N+](=O)[O-])cc1	0	0	0	0	0	-	-	-
CC(=O)c1ccc(-n2nnnc2SCC(=O)NC2CCCCC2)cc1	0	0	0	0	0	-	-	-
O=C1Nc2ccccc2/C1=C/c1ccc([N+](=O)[O-])cc1	0	0	0	8.1	0	0	30%	0
CC(C)CC(=O)c1c[nH]c(C(=O)N2CCN(Cc3ccccc3)CC2)c1	0	0	0	0	0	-	-	-
Cc1cccc2sc(NNC(=O)c3ccc(S(=O)(=O)N4CC(C)CC(C)C4)cc3)nc12 (stereo not given)	0	0	0	6.5	0	10%	0	0
Cc1[nH]n(-c2ncc(-c3ccccc3)s2)c(=O)c1C(c1ccc(Br)cc1)C(C#N)C#N (stereo not given)	-6.8	0	0	16	0	50%	0	51%
O=C(NC(NC(=S)Nc1ccc(Cl)c(Cl)c1)C(Cl)(Cl)Cl)c1ccco1 (stereo not given)	0	0	0	0	0	-	-	-
Oc1ccc(-c2csc(-c3ccccc3)n2)cc1O	0	0	0	5.83	0	23.5%	0	0
CC(C)OC(=O)CC1C(=O)NCCN1C(=O)COc1ccc(C(C)(C)C)cc1 (stereo not given)	0	0	0	0	0	-	-	-
COc1ccc(Cn2c(CO)cnc2SCC(=O)Nc2cccc(NC(C)=O)c2)cc1	0	0	0	0	0	-	-	-
CCOc1ccc(S(=O)(=O)N2CCC(C(=O)NCc3ccncc3)CC2)cc1C	0	0	0	0	0	-	-	-
Fc1ccc(-c2csc(Nc3ccccn3)n2)cc1	0	0	0	0	0	0	0	0
COc1ccc(Cc2nc3ccc(C(=O)NC(C)c4cnn(C)c4)cc3o2)cc1 (stereo not given)	0	0	0	0	0	-	-	-
CCCC(=O)Nc1cccc(NC(=O)c2ccc3c(c2)OCCO3)c1	0	0	0	0	0	-	0	0
CCOC(=O)C1(CCOc2ccccc2)CCN(Cc2cccc(OC)c2OC)CC1	0	0	0	0	0	-	-	-
COc1cc(/C=C2/C(=O)N(c3ccc(Br)cc3)N=C2C)cc([N+](=O)[O-])c1O	0	0	0	0	0	-	-	-
CCN(C(=O)c1ccco1)C1C2CC3CC(C2)CC1C3 (stereo not given)	0	0	0	0	0	-	-	-
Cc1ccc(Nc2nc(N)nc(CSc3nc4ccccc4s3)n2)cc1	0	0	0	5.07	0	8.0%	0	0
O=C1/C(=C/c2cccc(Br)c2)SC(=S)N1CCC(=O)N(CCO)c1ccccc1	0	0	0	5.3	0	16%	34%	0
COc1ccc2c(c1)c(=O)c(C(=O)c1ccc(C)cc1)cn2CC(=O)Nc1ccc(F)cc1	0	0	0	0	0	-	-	-
O=[N+]([O-])CC(c1ccccc1)c1c[nH]c2ccccc12 (stereo not given)	0	0	0	0	0	-	-	-
CC(C)/C=C(/C(=O)c1ccc(Cl)cc1Cl)n1cncn1	0	0	0	0	0	-	-	-
CCn1c2ccccc2c2cc(NC(=O)CSc3nnc(-c4ccc(OC)c(OC)c4)n3N)ccc21	0	0	0	0	0	0	0	0
O=S(=O)(C/C(=C/CO)S(=O)(=O)c1ccccc1)c1ccccc1	0	0	0	10	34	38%	36%	16%
COc1ccc(CN(C)C(=O)c2ccc(NS(=O)(=O)c3ccc(F)cc3)cc2)c(OC)c1OC	0	0	0	0	0	-	-	-
SMILES	MrgX1 antagonist	RGS4 pot	MrgX1 PAM	RGS4 block	MrgX1 agonist	RGS4 inh valid	M3R Ca ctr	RGS4 inh ctr2
CC(NC(=O)/C(C#N)=C/c1ccc(Cl)c([N+](=O)[O-])c1)c1ccccc1 (stereo not given)	0	0	8.9	49	0	22%	0	31%
CCn1c2ccccc2c2cc(NC(=O)CSc3nnc(-c4ccc(OC)cc4)n3N)ccc21	0	0	0	5.3	0	10%	0	0
CC1=NN(c2ccc(C(=O)O)cc2)C(=O)/C1=C\c1ccc(OC(=O)c2cccs2)cc1	0	0	0	13.2	0	23.5%	0	0
O=C(Nc1cccc(S(=O)(=O)N2CCCCCC2)c1)C1CCC1	0	0	0	0	0	-	-	-
O=C(CCC(=O)OCC(=O)c1cccc([N+](=O)[O-])c1)Nc1cccc(Cl)c1Cl	0	0	0	0	0	-	-	-
COc1ccc(OC)c(C(=O)NC(CC(N)=O)c2ccc(N3CCN(c4ccccn4)CC3)c([N+](=O)[O-])c2)c1 (stereo not given)	0	0	0	0	0	-	-	-
CN(Cc1ccon1)C(=O)C1CCC(=O)N(CCc2ccc(Cl)cc2)C1 (stereo not given)	-	0	-	0	-	-	-	-
Cc1ccsc1/C=N/n1c(COc2ccccc2)n[nH]c1=S	0	0	0	0	0	-	-	-
O=S(=O)(/N=C(\Sc1ccccc1)c1ccccc1)c1ccc(Cl)cc1	0	0	0	0	0	-	0	27%
COC(=O)c1cc(=O)n(Cc2ccco2)c(=Nc2ccc(F)cc2)s1	0	0	0	6.1	0	15%	44%	0
COc1cc(C=C(c2nc3ccccc3s2)c2nc3ccccc3s2)ccc1O	0	0	0	0	0	-	-	-
c1ccc(Nc2nc(N3CCCC3)nc(N3CCOCC3)n2)cc1	0	0	0	0	0	0	0	0
O=C(Cc1ccccc1)Nc1cccc(N2C(=O)C=CC2=O)c1	0	0	0	7.5	0	12%	0	42%
CCN(CC)CCN(C(=O)c1ccc2c(c1)CCCC2)c1nc2ccc(OC)cc2s1	0	0	0	0	0	0	0	0
CCC(C)(C)NC(=O)CN(Cc1ccco1)C(=O)CCC(=O)Nc1nccs1	0	0	0	0	0	-	-	-
CC(C)CN(C(=O)CN1CCc2ccccc21)c1c(N)n(CC(C)C)c(=O)[nH]c1=O	0	0	0	0	0	-	-	-
CCOC(=O)c1c(C)oc2c1cc(NS(=O)(=O)c1ccc(C(=O)O)cc1)c1ccccc12	0	0	0	0	0	-	0	0
CC(C)c1ccc(CNC(=O)C(=O)NCC2CCCO2)cc1 (stereo not given)	0	0	0	0	0	-	-	-
O=C(OCc1nc2scc(-c3ccccc3)c2c(=O)[nH]1)c1cc(Cl)ccc1[N+](=O)[O-]	0	0	0	6.2	0	24%	0	0
O=C(NN1C(=O)C2C3C=CC(C3)C2C1=O)c1ccccc1 (stereo not given)	0	0	0	0	0	-	-	-
